For assay [1], the system named is Vaccinia virus. The experiment in a line: Antiviral activity against Vaccinia virus in human HEL cells assessed as reduction of virus-induced cytopathogenicity. The class given is functional. Particulars: Orthopoxvirus vaccinia. In outline:
(§1)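 Confluent cell monolayers (E6SM, HEL, HeLa or Vero, per line) inoculated with 100 CCID50 virus; 1 h adsorption, residual virus removed, then incubated with compound at 400, 200, 100 … µg/ml. Cytopathicity scored once complete in untreated virus controls; MIC = concentration inhibiting virus-induced cytopathicity.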

In assay [2] the test system is Vaccinia virus. As to the kind of experiment: Antiviral activity against Vaccinia virus in human E6SM cells assessed as reduction of virus-induced cytopathogenicity. The class given is functional. Particulars: Orthopoxvirus vaccinia. In outline:
as §1

The structures appear in SMILES notation. Values after ≈ are worked out from the molar mass of the structure shown.

The text below walks through data of ChEMBL document CHEMBL1149790, “Synthesis of some novel thiourea derivatives obtained from 5-[(4-aminophenoxy)methyl]-4-alkyl/aryl-2,4-dihydro-3H-1,2,4-triazole-3-thiones and evaluation as antiviral/anti-HIV and anti-tuberculosis agents” (Eur J Med Chem, 2008).

`Nc1nc2c(ncn2COC(CO)CO)c(=O)[nH]1` [GANCICLOVIR]: the MIC with Vaccinia virus [1] and in the assay with Vaccinia virus [2] was > 100 µg/mL each time.
Regarding `C=CCNC(=S)Nc1ccc(-c2n[nH]c(=S)n2-c2ccccc2)cc1`, the MIC with Vaccinia virus [1] and with Vaccinia virus [2] was > 80 µg/mL throughout.
As for `S=C(Nc1ccccc1)Nc1ccc(-c2n[nH]c(=S)n2-c2ccccc2)cc1`, the MIC in the assay with Vaccinia virus [1] and in the assay with Vaccinia virus [2] was > 80 µg/mL each time.
With `CCCCCCNC(=S)Nc1ccc(-c2n[nH]c(=S)n2CC)cc1`, the MIC in the assay with Vaccinia virus [1] and in the assay with Vaccinia virus [2] was > 80 µg/mL in each case.
`CCNC(=S)Nc1ccc(OCc2n[nH]c(=S)n2CC)cc1`: the MIC with Vaccinia virus [1] and with Vaccinia virus [2] was 240 µg/mL (≈ 711 µM) throughout.
With `C=CCn1c(-c2ccc(NC(=S)Nc3ccccc3)cc2)n[nH]c1=S`, the MIC in the assay with Vaccinia virus [1] and in the assay with Vaccinia virus [2] was > 16 µg/mL in each case.
Regarding `C=CCNC(=S)Nc1ccc(-c2n[nH]c(=S)n2C)cc1`, the MIC with Vaccinia virus [1] and in the assay on Vaccinia virus [2] was 240 µg/mL (≈ 786 µM) throughout.
As for `C=CCn1c(COc2ccc(N)cc2)n[nH]c1=S`, the MIC with Vaccinia virus [1] and with Vaccinia virus [2] was > 400 µg/mL in each case.
Consider `Cn1c(COc2ccc(NC(=S)Nc3ccccc3)cc2)n[nH]c1=S`, for which the MIC in the assay on Vaccinia virus [1] and in the assay with Vaccinia virus [2] was > 80 µg/mL in each case.
For the molecule `O=c1[nH]c(=O)n([C@H]2C[C@H](O)[C@@H](CO)O2)cc1/C=C/Br` [BRIVUDINE], the MIC in the assay with Vaccinia virus [1] and in the assay with Vaccinia virus [2] was 3.2 µg/mL (≈ 9.61 µM) in each case.
On to `C=CCNC(=S)Nc1ccc(-c2nnc(SCc3ccc(Cl)cc3Cl)n2C)cc1`, for which the MIC with Vaccinia virus [1] and in the assay on Vaccinia virus [2] was > 16 µg/mL throughout.
As to `NC(=O)c1ncn([C@@H]2O[C@H](CO)[C@@H](O)[C@H]2O)n1` [RIBAVIRIN], the MIC with Vaccinia virus [1] and with Vaccinia virus [2] was 48 µg/mL (≈ 197 µM) in each case.
With `Nc1nc2c(ncn2COCCO)c(=O)[nH]1` [ACYCLOVIR], the MIC in the assay with Vaccinia virus [1] and with Vaccinia virus [2] was > 400 µg/mL in each case.
Turning to `CNC(=S)Nc1ccc(-c2nnc(SCc3ccccc3)n2C)cc1`, the MIC in the assay on Vaccinia virus [1] and with Vaccinia virus [2] was > 16 µg/mL throughout.
For the molecule `CCCCCCNC(=S)Nc1ccc(-c2n[nH]c(=S)n2C)cc1`, the MIC with Vaccinia virus [1] and in the assay with Vaccinia virus [2] was 80 µg/mL (≈ 229 µM) in each case.
For `C=CCn1c(COc2ccc(NC(=S)NCC)cc2)n[nH]c1=S`, the MIC in the assay on Vaccinia virus [1] and with Vaccinia virus [2] was > 400 µg/mL throughout.
For the molecule `CNC(=S)Nc1ccc(OCc2n[nH]c(=S)n2C)cc1`, the MIC with Vaccinia virus [1] and in the assay on Vaccinia virus [2] was > 400 µg/mL throughout.
Consider `C=CCNC(=S)Nc1ccc(OCc2n[nH]c(=S)n2CC=C)cc1`, for which the MIC with Vaccinia virus [1] and with Vaccinia virus [2] was 240 µg/mL (≈ 664 µM) in each case.
For the molecule `CCCCCCNC(=S)Nc1ccc(-c2n[nH]c(=S)n2-c2ccccc2)cc1`, the MIC with Vaccinia virus [1] and in the assay on Vaccinia virus [2] was > 16 µg/mL throughout.
As for `C=CCn1c(COc2ccc(NC(=S)Nc3ccccc3)cc2)n[nH]c1=S`, the MIC in the assay with Vaccinia virus [1] and in the assay with Vaccinia virus [2] was > 80 µg/mL throughout.
On to `CNC(=S)Nc1ccc(-c2n[nH]c(=S)n2C)cc1`, for which the MIC in the assay with Vaccinia virus [1] and in the assay with Vaccinia virus [2] was 240 µg/mL (≈ 859 µM) throughout.
In the case of `S=C(Nc1ccc(Cl)cc1)Nc1ccc(-c2n[nH]c(=S)n2-c2ccccc2)cc1`, the MIC with Vaccinia virus [1] and in the assay on Vaccinia virus [2] was > 16 µg/mL in each case.
As for `C=CCNC(=S)Nc1ccc(-c2n[nH]c(=S)n2CCCCCC)cc1`, the MIC in the assay with Vaccinia virus [1] and in the assay on Vaccinia virus [2] was > 16 µg/mL in each case.
On to `C=CCn1c(-c2ccc(NC(=S)NC)cc2)n[nH]c1=S`, for which the MIC with Vaccinia virus [1] and with Vaccinia virus [2] was 240 µg/mL (≈ 786 µM) throughout.
As to `Nc1ccc(OCc2n[nH]c(=S)n2-c2ccccc2)cc1`, the MIC in the assay on Vaccinia virus [1] and with Vaccinia virus [2] was > 400 µg/mL throughout.
Regarding `C=CCNC(=S)Nc1ccc(-c2n[nH]c(=S)n2CC)cc1`, the MIC in the assay with Vaccinia virus [1] and with Vaccinia virus [2] was 240 µg/mL (≈ 751 µM) throughout.
For the molecule `CCCCCCNC(=S)Nc1ccc(-c2n[nH]c(=S)n2CCCCCC)cc1`, the MIC in the assay with Vaccinia virus [1] and with Vaccinia virus [2] was > 3.2 µg/mL in each case.
As for `C=CCNC(=S)Nc1ccc(OCc2n[nH]c(=S)n2CC)cc1`, the MIC with Vaccinia virus [1] and in the assay on Vaccinia virus [2] was 240 µg/mL (≈ 687 µM) each time.
As to `CCn1c(COc2ccc(NC(=S)Nc3ccccc3)cc2)n[nH]c1=S`, the MIC in the assay on Vaccinia virus [1] and in the assay with Vaccinia virus [2] was > 80 µg/mL throughout.
Turning to `CCn1c(COc2ccc(NC(=S)NC)cc2)n[nH]c1=S`, the MIC in the assay on Vaccinia virus [1] and in the assay with Vaccinia virus [2] was > 400 µg/mL in each case.
In the case of `Cn1c(-c2ccc(NC(=S)Nc3ccccc3)cc2)n[nH]c1=S`, the MIC with Vaccinia virus [1] and in the assay on Vaccinia virus [2] was > 80 µg/mL each time.
For `CCNC(=S)Nc1ccc(OCc2n[nH]c(=S)n2-c2ccccc2)cc1`, the MIC in the assay on Vaccinia virus [1] and with Vaccinia virus [2] was > 400 µg/mL in each case.
Regarding `S=C(Nc1ccccc1)Nc1ccc(OCc2n[nH]c(=S)n2-c2ccccc2)cc1`, the MIC with Vaccinia virus [1] and with Vaccinia virus [2] was > 80 µg/mL each time.
For `CNC(=S)Nc1ccc(-c2n[nH]c(=S)n2-c2ccccc2)cc1`, the MIC in the assay on Vaccinia virus [1] and in the assay with Vaccinia virus [2] was > 80 µg/mL each time.
For the molecule `C=CCn1c(COc2ccc(NC(=S)NC)cc2)n[nH]c1=S`, the MIC in the assay on Vaccinia virus [1] and with Vaccinia virus [2] was > 400 µg/mL throughout.
`C=CCNC(=S)Nc1ccc(-c2nnc(SCc3ccc(Cl)cc3Cl)n2-c2ccccc2)cc1`: the MIC in the assay with Vaccinia virus [1] and with Vaccinia virus [2] was > 16 µg/mL each time.
Consider `Cn1c(COc2ccc(N)cc2)n[nH]c1=S`, for which the MIC in the assay with Vaccinia virus [1] and in the assay with Vaccinia virus [2] was 240 µg/mL (≈ 1020 µM) each time.
`CCNC(=S)Nc1ccc(-c2n[nH]c(=S)n2-c2ccccc2)cc1`: the MIC in the assay on Vaccinia virus [1] and in the assay on Vaccinia virus [2] was > 3.2 µg/mL each time.
`C=CCNC(=S)Nc1ccc(-c2n[nH]c(=S)n2CC=C)cc1`: the results for the MIC in the assay with Vaccinia virus [1] and in the assay on Vaccinia virus [2] were > 80 µg/mL and > 400 µg/mL, respectively.
For `CCn1c(COc2ccc(N)cc2)n[nH]c1=S`, in that order: 240 µg/mL (≈ 959 µM) and 240 µg/mL (≈ 959 µM).
On to `CCNC(=S)Nc1ccc(-c2n[nH]c(=S)n2C)cc1`, for which the MIC in the assay with Vaccinia virus [1] and with Vaccinia virus [2] was 240 µg/mL (≈ 818 µM) in each case.
`C=CCNC(=S)Nc1ccc(-c2n[nH]c(=S)n2CCc2ccccc2)cc1`: the MIC in the assay on Vaccinia virus [1] and in the assay on Vaccinia virus [2] was > 80 µg/mL throughout.
In the case of `CCNC(=S)Nc1ccc(OCc2n[nH]c(=S)n2C)cc1`, the MIC with Vaccinia virus [1] and in the assay with Vaccinia virus [2] was > 400 µg/mL throughout.
Take `C=CCNC(=S)Nc1ccc(OCc2n[nH]c(=S)n2-c2ccccc2)cc1`: the MIC in the assay on Vaccinia virus [1] and in the assay on Vaccinia virus [2] was 240 µg/mL (≈ 604 µM) in each case.
`C=CCNC(=S)Nc1ccc(OCc2n[nH]c(=S)n2C)cc1`: the MIC with Vaccinia virus [1] and in the assay with Vaccinia virus [2] was > 400 µg/mL throughout.
For `CNC(=S)Nc1ccc(OCc2n[nH]c(=S)n2-c2ccccc2)cc1`, the MIC in the assay on Vaccinia virus [1] and with Vaccinia virus [2] was > 400 µg/mL in each case.
